Published values from different studies.
Lines come from different studies, so protocols differ.
Target: Tyrosine-protein kinase CSK (CSK, Homo sapiens, UniProt P41240)

`CS(=O)(=O)NCC[C@H](NC(=O)c1cncc2c1cnn2-c1ccc(F)cc1)c1ccnc(S(C)(=O)=O)c1` gave a remaining binding of 98% (cell-free assay, competition with immobilised ligand; 1 µM).
With `COc1cc2ncnc(Nc3ccc(Oc4ccccc4)cc3C)c2cc1OC` the inhibition was 91% (enzyme activity, inhibitor; 1 µM).
With `CO[C@@H](C)c1c(Nc2ccc([C@H](N(C)C(=O)C3CCS(=O)(=O)CC3)C(F)(F)F)cc2)cnc2cc(Cl)nn12` the remaining binding was 100% (cell-free assay, competition with immobilised ligand; 1 µM).
`Cc1nc(Nc2ncc(C(=O)Nc3c(C)cccc3Cl)s2)cc(N2CCN(CCO)CC2)n1` has an activity vs control of 7.11% (enzyme activity, inhibitor; 0.5 µM).
For `CNC(=O)c1ccc(Nc2ncc(C(F)(F)F)c(NCc3nccnc3N(C)S(C)(=O)=O)n2)cc1`, the remaining binding was 100% (cell-free assay, competition with immobilised ligand; 0.1 µM).
The inhibition of `CCN(CC)CCNC(=O)c1c(C)[nH]c(/C=C2\C(=O)Nc3ccc(F)cc32)c1C` is reported as -8% (enzyme activity, inhibitor; 0.3 µM).
`CS(=O)(=O)CCNCc1ccc(-c2ccc3ncnc(Nc4ccc(OCc5cccc(F)c5)c(Cl)c4)c3c2)o1` gave a remaining activity of 106% (enzyme activity, inhibitor; 0.5 µM).
`FC(F)c1nc2ccccc2n1-c1nc(N2CCOCC2)nc(N2CCOCC2)n1` gave a remaining activity of 84% (enzyme activity, inhibitor; 10 µM).
`CN1CC(Oc2cnc(C#N)cc2-c2ccn3nc(NC(=O)C4CC4)cc3c2)C1` gave an inhibition of -11% (enzyme activity, inhibitor; 1 µM).
`COc1cc2nccc(Oc3ccc(NC(=O)c4c5n(n(-c6ccc(F)cc6)c4=O)CCCC5)cc3)c2cc1OC` has an inhibition of 2% (enzyme activity, inhibitor; 0.1 µM).
The remaining binding of `CNC(=O)Nc1ccc2c(c1)[C@@]1(CC2)OC(=O)N(CC(=O)N(Cc2ccc(F)cc2)[C@@H](C)C(F)(F)F)C1=O` is reported as 100% (cell-free assay, competition with immobilised ligand; 1 µM).
`Cc1cnc(NC2CCOCC2)nc1-n1cnc(C(=O)NC(CN)c2cc(F)cc(Cl)c2)c1` (centres unmarked) gave a remaining activity of 110% (enzyme activity, inhibitor, radiometric; 1 µM).
`Nc1nc(NC2CCCCC2)sc1C(=O)c1ccccc1` gave a remaining activity of 95% (enzyme activity, inhibitor; 10 µM).
`Cc1ccc(Nc2nccc(N(C)c3ccc4c(C)n(C)nc4c3)n2)cc1S(N)(=O)=O` has an inhibition of -6% (enzyme activity, inhibitor; 0.3 µM).
`Nc1ncnc2occ(-c3ccc(NC(=O)Nc4cc(C(F)(F)F)ccc4F)cc3)c12` gave a remaining activity of 2% (enzyme activity, inhibitor; 20 µM).
`CN(C)C(=O)Cn1cc(-c2nc([C@@](C)(c3ccc(-c4cnc(N)nc4)cc3)C3CC3)no2)cn1` gave a remaining binding of 100% (cell-free assay, competition with immobilised ligand; 1 µM).
For `CCN1CCN(Cc2ccc(NC(=O)c3ccc(C)c(Oc4ccnc5[nH]ccc45)c3)cc2C(F)(F)F)CC1`, the inhibition was -14.9% (target engagement in cells, inhibitor, chemoproteomics; A-375; 0.5 µM).
